BindingDB's records for doi:10.1021/acsmedchemlett.0c00208 (University of Bonn, 2020)
pIC50: −log10 of the molar value.

Biological target: T1, N-arachidonyl glycine receptor (Homo sapiens, UniProt Q14330)
T1 sequence (Q14330 whole entry): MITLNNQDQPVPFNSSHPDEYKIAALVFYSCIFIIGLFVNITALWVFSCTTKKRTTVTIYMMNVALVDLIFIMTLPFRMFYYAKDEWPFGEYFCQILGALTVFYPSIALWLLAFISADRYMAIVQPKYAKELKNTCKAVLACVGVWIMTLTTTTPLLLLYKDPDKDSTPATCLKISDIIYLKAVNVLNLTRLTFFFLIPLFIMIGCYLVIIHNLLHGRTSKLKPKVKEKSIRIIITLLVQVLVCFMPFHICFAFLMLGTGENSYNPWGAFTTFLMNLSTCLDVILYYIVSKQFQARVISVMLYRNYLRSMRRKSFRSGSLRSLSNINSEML
Test: […] at Prolink1-tagged human GPR18 receptor expressed in CHO cells assessed as […] by measuring 2-(3-(6-(4-chlorophenoxy)hexyloxy)benzylidene)-6,7-dihydro-2H-imidazo[2,1-b][1,3]thiazin-3(5H)-one IC50 at 1 uM after 90 mins by beta-galactosidase based topcount luminescence analysis
Summary of the method: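 Human GPR18 stably expressed in CHO cells, β-arrestin enzyme complementation. Antagonist concentration-inhibition curves run against a fixed 1 μM agonist stimulus. IC50 and maximal inhibition derived from curves; means of three independent experiments, each in duplicate.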

pIC50: 6.03
SMILES: Cn1c(=O)c2c(nc3n2CCCN3CCc2c[nH]c3ccccc23)n(C)c1=O [9-(2-(1H-indol-3-yl)ethyl)-1,3-dimethyl-6,7,8,9-tetrahydropyrimido[1,2-a]purine-2,4(1H,3H)-dione]
